Only some compounds are listed: those with a hit (about 4.7% of all), similar ones and a draw of the others.
Cl transport mod = modulates chloride dependent transport by human KCC2 | KCC2 cells, thallium flux FluoZin-2 fluorescence | 2.2% of 190,000 active | B-score of Tl+ flux slope (higher = more flux/activation; lower = inhibition) at 10 µM | Q9H2X9 | AID 1456;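 active = thallium flux slope and its plate-corrected score both differing from the plate sample mean at a set confidence after two filtering rounds, in either direction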;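 also: slope of fluorescence scaled to starting intensity during 10 to 20 s after thallium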
MrgX1 ag = agonists of human MrgX1 receptor; Q96LB2; MrgX1-HEK293 cells, Fluo-4 calcium fluorescence, agonist mode; hits give high values; B-score at 10 µM; 0.44% of 310,000 active; AID 588627;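 active = calcium response B-score plate-corrected fluorescence ratio at least 3 library SD, with starting fluorescence B-score inside 5 SD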
Target sequence (Q96LB2 whole entry, looked up): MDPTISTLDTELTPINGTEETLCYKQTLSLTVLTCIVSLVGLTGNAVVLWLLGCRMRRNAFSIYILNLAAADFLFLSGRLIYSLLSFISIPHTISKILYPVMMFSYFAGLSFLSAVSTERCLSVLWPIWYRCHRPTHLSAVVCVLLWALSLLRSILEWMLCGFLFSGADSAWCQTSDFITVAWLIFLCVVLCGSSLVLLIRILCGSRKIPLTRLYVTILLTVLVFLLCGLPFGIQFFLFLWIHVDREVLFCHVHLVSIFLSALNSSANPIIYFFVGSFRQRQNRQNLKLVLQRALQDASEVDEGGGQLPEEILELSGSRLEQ
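Test system: HEK293 cells stably expressing human MrgX1 receptor; Input: fifteen thousand cells per well; Dosing: compound delivered in addition one of three; Schedule: overnight seeding, then 1 h dark dye loading; Technique: Fluo-4 NW calcium fluorescence; Measure: B-scored fluorescence response ratio; Controls: positive and negative controls per plate.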
RGS4 inh = human RGS4 inhibition. 0.45% of 310,000 active. B-score at 10 µM. P49798. HEK293 M3R/RGS4 inducible, Fluo-4 calcium flux; hits give high values; triggered by carbachol at its EC20. AID 463165;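 active = B-score, a plate-corrected calcium signal, over three deviations above library mean, with baseline fluorescence within five deviations of library mean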;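 also: RGS4 expression induced by doxycycline in cells with stable M3 receptor; B-score is computed from the integrated fluorescence ratio over baseline after carbachol; higher B-score means a larger calcium signal and so more RGS4 inhibition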
Target sequence (P49798 whole entry, looked up): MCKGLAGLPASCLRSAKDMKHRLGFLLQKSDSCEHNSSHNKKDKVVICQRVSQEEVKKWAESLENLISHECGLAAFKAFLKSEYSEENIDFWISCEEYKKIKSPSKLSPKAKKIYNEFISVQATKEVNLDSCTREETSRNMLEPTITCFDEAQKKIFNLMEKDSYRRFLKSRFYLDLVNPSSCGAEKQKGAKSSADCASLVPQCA
MrgX1 antagonist = human MrgX1 receptor antagonism, primary screen; MRGX1-HEK293 calcium flux, Fluo-4, BAM8-22 antagonism; hits give low values; B-score at 10 µM; 1.3% of 310,000 active; Q96LB2; AID 588676;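 active = calcium-response B-score plate-corrected more than 3 library SD below zero, starting fluorescence within 5 deviations, no agonist response on first addition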;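 also: peak minus trough fluorescence over baseline after final BAM8-22 challenge near maximal dose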
RGS4 act = potentiators or activators of RGS4. HEK293 M3R/inducible RGS4, carbachol calcium flux Fluo4; hits give low values. B-score at 10 µM. 0.92% of 310,000 active. AID 463111;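 active = B-score of the integrated calcium signal more than 4 SD below the library mean, with starting fluorescence not abnormally high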;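 also: negative B-score means reduced calcium response which marks RGS4 activation or potentiation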
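Also added: carbachol at ECmax as muscarinic agonist stimulus; Assay system: HEK293 cells with stable M3R and inducible RGS4; Timing: overnight RGS4 induction, 30 min dye load 37 °C, 20 min compound RT; Measured by: Fluo4-AM (2 µM) calcium-flux fluorescence, kinetic read.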
MrgX1 PAM = allosterically activates human MrgX1 receptor signaling | Q96LB2 | MrgX1-HEK293, Fluo-4 calcium flux, FDSS; hits give high values | B-score at 10 µM | 0.63% of 310,000 active;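 active = plate-corrected calcium response at least 3 library SD above typical, normal starting fluorescence, not activating the receptor alone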;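 also: compound read alongside a low EC10 to EC30 dose of BAM8-22 agonist; peak minus trough fluorescence over baseline measured at the second addition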
MrgX1 ant reconf = reconfirmed antagonist of human MrgX1 receptor signaling. shares compounds with MrgX1 antagonist. MrgX1-HEK293, BAM8-22 calcium flux, Fluo-4; hits give low values. remaining BAM8-22 calcium response % of control (hits give low values), % at 10 µM. 19% of 2,300 active;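 active = remaining agonist calcium response no higher than 100% minus 3 SD of agonist-only control wells, with starting fluorescence near control levels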;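 also: agonist BAM8-22 given at a near maximal EC90 to ECmax level; peak minus minimum fluorescence divided by baseline after agonist addition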
HEK293 Ca flux = MrgX1 antagonist counter-screen hit in parental HEK293 cells | 2% of 4,000 active | fluorescence ratio F(max-min)/F0 at 10 µM | Fluo-4 calcium fluorescence, FDSS | shares compounds with MrgX1 antagonist;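 active = duplicate-averaged calcium fluorescence ratio at least three times the standard deviation of buffer wells, a nonspecific response in parental cells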
HEK293 Ca counter = MrgX1 allosteric activator counter-screen hit in parental HEK293 cells; shares compounds with MrgX1 antagonist; parental HEK293 calcium flux, Fluo-4 fluorescence ratio; hits give high values; fluorescence ratio F(max-min)/F0 at 10 µM; 0.4% of 4,000 active; AID 624114;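 active = calcium fluorescence ratio, averaged over duplicates, at least 3 SD of the buffer-well ratio, meaning a nonspecific response in receptor-free cells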;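 also: untransfected parental HEK293 lacking MrgX1 used as counterscreen for MrgX1 allosteric activators; fluorescence change taken during the second addition on a kinetic imager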
HEK293 Ca cntr2 = counter-screen for MrgX1 activators: effect in parental HEK293 cells; Fluo-4 calcium fluorescence (FDSS); hits give high values; fluorescence ratio F(max-min)/F0 at 10 µM; 8.7% of 4,000 active; shares compounds with MrgX1 antagonist;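 active = calcium fluorescence ratio at least three times the spread of buffer wells, meaning a non-specific response in parental cells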
An asterisk follows results filed as active.

How did Cc1ccc(OCC(=O)N/N=C2/SCC(=O)N2Cc2ccccc2)cc1 do in these assays?
Cl transport mod: -0.32; MrgX1 ag: inactive; RGS4 inh: inactive; MrgX1 antagonist: -21*; RGS4 act: inactive; MrgX1 PAM: inactive; MrgX1 ant reconf: inactive; HEK293 Ca flux: inactive; HEK293 Ca counter: inactive; HEK293 Ca cntr2: inactive

What do the screens show for `Oc1c(Br)cc(Br)cc1CNc1cnc2ccccc2c1`?
MrgX1 ag: inactive; RGS4 inh: inactive; MrgX1 antagonist: inactive; RGS4 act: inactive; MrgX1 PAM: inactive

Results for Cc1ccc(S(=O)(=O)N2CCC(C(=O)N3CCC3)CC2)cc1 ?
MrgX1 ag: inactive; RGS4 inh: inactive; MrgX1 antagonist: inactive; RGS4 act: inactive; MrgX1 PAM: inactive

How did Cc1[nH]c2ccccc2c1Cc1nnc(SCC(N)=O)o1 do in these assays?
Cl transport mod: 0.53; MrgX1 ag: inactive; RGS4 inh: inactive; MrgX1 antagonist: inactive; RGS4 act: inactive; MrgX1 PAM: inactive

How did O=C(/C=C/c1ccc(Br)cc1)Nc1ccc(S(=O)(=O)Nc2ncccn2)cc1 do in these assays?
Cl transport mod: 0.57; MrgX1 ag: inactive; RGS4 inh: inactive; MrgX1 antagonist: inactive; RGS4 act: inactive; MrgX1 PAM: inactive

What do the screens show for `COCCCNC(=S)N/N=C/c1cccc(OC)c1O`?
Cl transport mod: 0.33; MrgX1 ag: inactive; RGS4 inh: inactive; MrgX1 antagonist: inactive; RGS4 act: inactive; MrgX1 PAM: inactive

Results for COc1ccc(OC)c(NC(=O)CN(Cc2ccccc2)S(C)(=O)=O)c1 ?
Cl transport mod: 0.51; MrgX1 ag: inactive; RGS4 inh: inactive; MrgX1 antagonist: -9.1*; RGS4 act: inactive; MrgX1 PAM: inactive; MrgX1 ant reconf: inactive; HEK293 Ca flux: inactive; HEK293 Ca counter: inactive; HEK293 Ca cntr2: inactive

Results for O=C(/C=C/c1ccc(F)cc1)c1cc(Br)ccc1O ?
MrgX1 ag: inactive; RGS4 inh: inactive; MrgX1 antagonist: inactive; RGS4 act: inactive; MrgX1 PAM: inactive

How did CCC(C)(C)n1nnnc1C(c1ccc2ncccc2c1)N1CCCC(C)C1 (centres undefined) do in these assays?
Cl transport mod: -1.6; MrgX1 ag: inactive; RGS4 inh: inactive; MrgX1 antagonist: -6.3*; RGS4 act: inactive; MrgX1 PAM: inactive; MrgX1 ant reconf: inactive; HEK293 Ca flux: inactive; HEK293 Ca counter: inactive; HEK293 Ca cntr2: inactive

How did CCc1c(C(=O)NNC(=O)Nc2ccc3c(c2)OCO3)csc1C do in these assays?
MrgX1 ag: inactive; RGS4 inh: inactive; MrgX1 antagonist: inactive; RGS4 act: inactive; MrgX1 PAM: inactive

What do the screens show for `CCc1ccc(N2CC(C(=O)N/N=C/c3ccccc3OC)CC2=O)cc1` (centres undefined)?
MrgX1 ag: inactive; RGS4 inh: inactive; MrgX1 antagonist: inactive; RGS4 act: inactive; MrgX1 PAM: inactive

Results for Cc1nn(-c2ccccc2)nc1C(=O)Nc1ccc2c(c1)OCCO2 ?
MrgX1 ag: inactive; RGS4 inh: inactive; MrgX1 antagonist: -12*; RGS4 act: inactive; MrgX1 PAM: inactive; MrgX1 ant reconf: inactive; HEK293 Ca flux: inactive; HEK293 Ca counter: inactive; HEK293 Ca cntr2: inactive

Results for CN1C(C(=O)Nc2cccc(O)c2)=CC(c2ccco2)=NS1(=O)=O ?
MrgX1 ag: inactive; RGS4 inh: inactive; MrgX1 antagonist: inactive; RGS4 act: inactive; MrgX1 PAM: inactive

How did COc1ccc(C(=O)Nc2nc(C)c(C(=O)N(C)C)s2)cc1OC do in these assays?
MrgX1 ag: inactive; RGS4 inh: inactive; MrgX1 antagonist: -8.7*; RGS4 act: inactive; MrgX1 PAM: inactive; MrgX1 ant reconf: inactive; HEK293 Ca flux: inactive; HEK293 Ca counter: inactive; HEK293 Ca cntr2: inactive

What do the screens show for `O=C1CCC(C(=O)N2CCN(c3cnccn3)CC2)CN1CCc1ccc(Cl)cc1` (centres undefined)?
RGS4 inh: inactive; RGS4 act: inactive

How did O=C(Nc1ccccc1F)C(=O)c1cn(CC(=O)N2CCCCC2)c2ccccc12 do in these assays?
Cl transport mod: -0.53; MrgX1 ag: inactive; RGS4 inh: inactive; MrgX1 antagonist: -5*; RGS4 act: inactive; MrgX1 PAM: inactive; MrgX1 ant reconf: inactive; HEK293 Ca flux: inactive; HEK293 Ca counter: inactive; HEK293 Ca cntr2: inactive

How did Cc1cccc2cc3c(N)c(C(=O)N4CCOCC4)sc3nc12 do in these assays?
Cl transport mod: -0.042; MrgX1 ag: inactive; RGS4 inh: inactive; MrgX1 antagonist: -5.1*; RGS4 act: inactive; MrgX1 PAM: inactive; MrgX1 ant reconf: inactive; HEK293 Ca flux: inactive; HEK293 Ca counter: inactive; HEK293 Ca cntr2: 48*

Results for COc1ccc(N2CC(C(=O)Nc3nnc(SCC(=O)NCc4ccco4)s3)CC2=O)cc1 (centres undefined) ?
MrgX1 ag: inactive; RGS4 inh: inactive; MrgX1 antagonist: inactive; RGS4 act: inactive; MrgX1 PAM: inactive

What do the screens show for `Cn1c(=O)oc2cc(S(=O)(=O)N3CCCC(C(=O)NCCN4CCOCC4)C3)ccc21` (centres undefined)?
Cl transport mod: 0.18; MrgX1 ag: inactive; MrgX1 antagonist: -4.6*; MrgX1 PAM: inactive; MrgX1 ant reconf: inactive; HEK293 Ca flux: inactive; HEK293 Ca counter: inactive; HEK293 Ca cntr2: inactive

What do the screens show for `O=C(Nc1cc(C(F)(F)F)ccc1Cl)c1ccncc1`?
Cl transport mod: 0.24; MrgX1 ag: inactive; RGS4 inh: inactive; MrgX1 antagonist: inactive; RGS4 act: inactive; MrgX1 PAM: inactive

High-throughput results as filed in PubChem.
